Screening data (PubChem BioAssay)
RGS4 block: human RGS4 inhibition | P49798 | HEK293 M3R/RGS4 inducible, Fluo-4 calcium flux; active compounds read high; triggered by carbachol at its EC20 | B-score at 10 µM | actives 0.45% (n = 310,000) | AID 463165;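 active means B-score, a plate-corrected calcium signal, over three deviations above library mean, with baseline fluorescence within five deviations of library mean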;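 further: RGS4 expression induced by doxycycline in cells with stable M3 receptor; B-score is computed from the integrated fluorescence ratio over baseline after carbachol; higher B-score means a larger calcium signal and so more RGS4 inhibition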
Target sequence (P49798 whole entry, looked up): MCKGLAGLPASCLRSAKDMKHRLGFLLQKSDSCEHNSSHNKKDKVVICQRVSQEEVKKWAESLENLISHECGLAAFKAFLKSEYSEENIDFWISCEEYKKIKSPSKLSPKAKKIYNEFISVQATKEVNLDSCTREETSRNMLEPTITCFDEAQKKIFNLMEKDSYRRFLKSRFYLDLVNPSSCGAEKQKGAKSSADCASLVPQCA
MrgX1 PAM: allosterically activates human MrgX1 receptor signaling; Q96LB2; MrgX1-HEK293, Fluo-4 calcium flux, FDSS; active compounds read high; B-score at 10 µM; actives 0.63% (n = 310,000); AID 588675;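 active means plate-corrected calcium response at least 3 library SD above typical, normal starting fluorescence, not activating the receptor alone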;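 further: compound read alongside a low EC10 to EC30 dose of BAM8-22 agonist; peak minus trough fluorescence over baseline measured at the second addition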
Target sequence (Q96LB2 whole entry, looked up): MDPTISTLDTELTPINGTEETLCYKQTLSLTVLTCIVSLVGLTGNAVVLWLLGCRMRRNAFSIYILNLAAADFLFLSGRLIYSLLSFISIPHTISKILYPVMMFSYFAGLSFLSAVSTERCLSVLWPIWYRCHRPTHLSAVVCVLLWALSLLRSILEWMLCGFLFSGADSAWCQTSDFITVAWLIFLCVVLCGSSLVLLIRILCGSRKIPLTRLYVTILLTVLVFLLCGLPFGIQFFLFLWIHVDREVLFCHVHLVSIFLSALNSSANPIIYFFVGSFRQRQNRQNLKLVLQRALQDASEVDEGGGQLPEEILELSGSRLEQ
MrgX1 ag: human MrgX1 receptor agonism, primary screen. MrgX1-HEK293 cells, Fluo-4 calcium fluorescence, agonist mode; active compounds read high. AID 588627. B-score at 10 µM. actives 0.44% (n = 310,000). Q96LB2;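 active means calcium response B-score plate-corrected fluorescence ratio at least 3 library SD, with starting fluorescence B-score inside 5 SD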
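Test system: HEK293 cells stably expressing human MrgX1 receptor; Input: fifteen thousand cells per well; Dosing: compound delivered in addition one of three; Schedule: overnight seeding, then 1 h dark dye loading; Technique: Fluo-4 NW calcium fluorescence; Measure: B-scored fluorescence response ratio; Controls: positive and negative controls per plate.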
RGS4 act: potentiators or activators of RGS4. HEK293 M3R/inducible RGS4, carbachol calcium flux Fluo4; active compounds read low. actives 0.92% (n = 310,000). AID 463111. B-score at 10 µM;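 active means B-score of the integrated calcium signal more than 4 SD below the library mean, with starting fluorescence not abnormally high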;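 further: negative B-score means reduced calcium response which marks RGS4 activation or potentiation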
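Also added: carbachol at ECmax as muscarinic agonist stimulus; Assay system: HEK293 cells with stable M3R and inducible RGS4; Timing: overnight RGS4 induction, 30 min dye load 37 °C, 20 min compound RT; Measured by: Fluo4-AM (2 µM) calcium-flux fluorescence, kinetic read.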
MrgX1 antag: blocks BAM8-22 activation of human MrgX1 receptor. Q96LB2. MRGX1-HEK293 calcium flux, Fluo-4, BAM8-22 antagonism; active compounds read low. B-score at 10 µM. actives 1.3% (n = 310,000). AID 588676;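 active means calcium-response B-score plate-corrected more than 3 library SD below zero, starting fluorescence within 5 deviations, no agonist response on first addition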;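 further: peak minus trough fluorescence over baseline after final BAM8-22 challenge near maximal dose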
MrgX1 ant reconf: confirmation of human MrgX1 receptor antagonists; MrgX1-HEK293, BAM8-22 calcium flux, Fluo-4; active compounds read low; remaining BAM8-22 calcium response % of control (active compounds read low), % at 10 µM; actives 19% (n = 2,300); shares compounds with MrgX1 antag; AID 602420;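 active means remaining agonist calcium response no higher than 100% minus 3 SD of agonist-only control wells, with starting fluorescence near control levels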;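 further: agonist BAM8-22 given at a near maximal EC90 to ECmax level; peak minus minimum fluorescence divided by baseline after agonist addition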
HEK293 Ca flux: MrgX1 antagonist counter-screen hit in parental HEK293 cells; shares compounds with MrgX1 antag; Fluo-4 calcium fluorescence, FDSS; fluorescence ratio F(max-min)/F0 at 10 µM; actives 2% (n = 4,000); AID 624111;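 active means duplicate-averaged calcium fluorescence ratio at least three times the standard deviation of buffer wells, a nonspecific response in parental cells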
HEK293 Ca counter: counter-screen for MrgX1 allosteric activators: effect in parental HEK293 cells. fluorescence ratio F(max-min)/F0 at 10 µM. shares compounds with MrgX1 antag. actives 0.4% (n = 4,000). parental HEK293 calcium flux, Fluo-4 fluorescence ratio; active compounds read high;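 active means calcium fluorescence ratio, averaged over duplicates, at least 3 SD of the buffer-well ratio, meaning a nonspecific response in receptor-free cells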;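 further: untransfected parental HEK293 lacking MrgX1 used as counterscreen for MrgX1 allosteric activators; fluorescence change taken during the second addition on a kinetic imager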
HEK293 Ca cntr2: counter-screen for MrgX1 activators: effect in parental HEK293 cells; shares compounds with MrgX1 antag; Fluo-4 calcium fluorescence (FDSS); active compounds read high; fluorescence ratio F(max-min)/F0 at 10 µM; actives 8.7% (n = 4,000);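 active means calcium fluorescence ratio at least three times the spread of buffer wells, meaning a non-specific response in parental cells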
* marks the source's active call; other numbers are inactive results. Rows were chosen to be rich in hits. Some 3.5% of all compounds tested hit in one or more screens of this group.

How did CCc1ccc(NC(=O)CCC(=O)N2CCSc3ccccc32)cc1 do in these assays?
RGS4 block: inactive; MrgX1 PAM: inactive; MrgX1 ag: inactive; RGS4 act: inactive; MrgX1 antag: -5.2*; MrgX1 ant reconf: inactive; HEK293 Ca flux: inactive; HEK293 Ca counter: inactive; HEK293 Ca cntr2: inactive

How did Cc1nnc(SCC(=O)NC(=O)NC(C)(C)C)s1 do in these assays?
RGS4 block: inactive; MrgX1 PAM: inactive; MrgX1 ag: inactive; RGS4 act: inactive; MrgX1 antag: -5.6*; MrgX1 ant reconf: inactive; HEK293 Ca flux: inactive; HEK293 Ca counter: inactive; HEK293 Ca cntr2: inactive

How did CC(=O)c1sc(NC(=O)C2(F)C(F)(F)C(F)(F)C(F)(F)C(F)(F)C2(F)F)nc1C do in these assays?
MrgX1 PAM: inactive; MrgX1 ag: inactive; MrgX1 antag: inactive

Results for O=[N+]([O-])c1ccccc1N(CC1CO1)S(=O)(=O)c1ccccc1 (centres undefined) ?
RGS4 block: inactive; MrgX1 PAM: inactive; MrgX1 ag: inactive; RGS4 act: inactive; MrgX1 antag: inactive

What do the screens show for `Cn1c(=O)c2nnn(/N=C(\c3ccccc3)C3CC3)c2n(C)c1=O`?
RGS4 block: inactive; MrgX1 PAM: inactive; MrgX1 ag: inactive; RGS4 act: inactive; MrgX1 antag: -5.1*; MrgX1 ant reconf: 68%*; HEK293 Ca flux: inactive; HEK293 Ca counter: inactive; HEK293 Ca cntr2: inactive

What do the screens show for `Cc1cc(C)c2nc(N3CCCC(C(=O)NCCCN4CCOCC4)C3)sc2c1` (centres undefined)?
RGS4 block: inactive; MrgX1 PAM: inactive; MrgX1 ag: inactive; RGS4 act: inactive; MrgX1 antag: inactive

How did CC(C)c1ccc(C2c3[nH]c4ccccc4c3C[C@H]3C(=O)N(c4ccccc4C(=O)N4CCC(C(=O)O)CC4)C(=O)N23)cc1 (some centres undefined) do in these assays?
RGS4 block: inactive; MrgX1 PAM: inactive; MrgX1 ag: inactive; RGS4 act: inactive; MrgX1 antag: inactive

Results for COc1ccccc1-c1cc(C(F)(F)F)nc(S(C)(=O)=O)n1 ?
RGS4 block: inactive; MrgX1 PAM: inactive; MrgX1 ag: inactive; RGS4 act: inactive; MrgX1 antag: inactive

Results for CCOC(=O)C(=CNc1nc(-c2ccccc2)c(C(=O)Nc2ccc(-c3ccccc3)cc2)s1)C(=O)OCC ?
RGS4 block: inactive; MrgX1 PAM: inactive; MrgX1 ag: inactive; RGS4 act: inactive; MrgX1 antag: inactive

What do the screens show for `Cc1cc(NCc2ccco2)n2ncnc2n1`?
RGS4 block: inactive; MrgX1 PAM: inactive; MrgX1 ag: inactive; RGS4 act: inactive; MrgX1 antag: -7.1*; MrgX1 ant reconf: inactive; HEK293 Ca flux: inactive; HEK293 Ca counter: inactive; HEK293 Ca cntr2: inactive

What do the screens show for `Cn1nc(C(=O)Nc2cccc(Cl)c2)cc1C(=O)Nc1cccc(Cl)c1`?
RGS4 block: inactive; MrgX1 PAM: inactive; MrgX1 ag: inactive; RGS4 act: inactive; MrgX1 antag: -4.8*; MrgX1 ant reconf: inactive; HEK293 Ca flux: inactive; HEK293 Ca counter: inactive; HEK293 Ca cntr2: inactive

Results for CC(C)(C)SCCNC(=O)CSc1ccccc1 ?
RGS4 block: inactive; MrgX1 PAM: inactive; MrgX1 ag: inactive; RGS4 act: inactive; MrgX1 antag: -5*; MrgX1 ant reconf: 84%*; HEK293 Ca flux: inactive; HEK293 Ca counter: inactive; HEK293 Ca cntr2: inactive

What do the screens show for `CCSc1nnc(NC(=O)Cc2cc(OC)c(OC)c(OC)c2)s1`?
RGS4 block: inactive; MrgX1 PAM: inactive; MrgX1 ag: inactive; RGS4 act: inactive; MrgX1 antag: inactive

How did CC(/C=C1\SC(=S)N(C(C(=O)O)c2ccccc2)C1=O)=C\c1ccccc1 (centres undefined) do in these assays?
RGS4 block: inactive; MrgX1 PAM: inactive; MrgX1 ag: inactive; RGS4 act: -7.4*; MrgX1 antag: -14*; MrgX1 ant reconf: inactive; HEK293 Ca flux: inactive; HEK293 Ca counter: inactive; HEK293 Ca cntr2: inactive

What do the screens show for `CC1(C)Cc2c(C#N)c(N)n(-c3ccccc3)c(=O)c2CO1`?
RGS4 block: inactive; MrgX1 PAM: inactive; MrgX1 ag: inactive; RGS4 act: inactive; MrgX1 antag: -13*; MrgX1 ant reconf: inactive; HEK293 Ca flux: inactive; HEK293 Ca counter: inactive; HEK293 Ca cntr2: inactive

How did Cc1ccc(C(=O)N/N=C\c2ccc(OC(=O)c3cccc(F)c3)cc2)cn1 do in these assays?
RGS4 block: inactive; MrgX1 PAM: inactive; MrgX1 ag: inactive; RGS4 act: inactive; MrgX1 antag: inactive

What do the screens show for `COc1ccc(CN(C)S(=O)(=O)c2nnc(NC(=O)c3ccccc3)s2)cc1OC`?
RGS4 block: inactive; MrgX1 PAM: inactive; MrgX1 ag: inactive; RGS4 act: inactive; MrgX1 antag: inactive

How did O=C1CCCN1CCC12CC3CC(CC(C3)C1)C2 do in these assays?
RGS4 block: inactive; MrgX1 PAM: inactive; MrgX1 ag: inactive; RGS4 act: inactive; MrgX1 antag: -4.7*; MrgX1 ant reconf: inactive; HEK293 Ca flux: inactive; HEK293 Ca counter: inactive; HEK293 Ca cntr2: inactive

What do the screens show for `Cc1ccccc1N(CC(=O)N1CCN(c2ccccc2)CC1)S(C)(=O)=O`?
RGS4 block: inactive; MrgX1 PAM: inactive; MrgX1 ag: inactive; RGS4 act: inactive; MrgX1 antag: -7.7*; MrgX1 ant reconf: inactive; HEK293 Ca flux: inactive; HEK293 Ca counter: inactive; HEK293 Ca cntr2: inactive

What do the screens show for `COc1ccc(/C=C2\SC(=S)N(CC3CCCO3)C2=O)cc1` (centres undefined)?
RGS4 block: inactive; MrgX1 PAM: inactive; MrgX1 ag: inactive; RGS4 act: inactive; MrgX1 antag: inactive

How did Cc1ccc2c(NC(=O)c3ccco3)cccc2n1 do in these assays?
RGS4 block: inactive; MrgX1 PAM: inactive; MrgX1 ag: inactive; RGS4 act: inactive; MrgX1 antag: inactive
